Measured values pooled from the literature.
Compare with care: the assays were run in different laboratories.
Read-out: metabolic stability
Species: human

| SMILES | system | conditions | endpoint | value |
| --- | --- | --- | --- | --- |
| N#Cc1ccccc1-c1nc(N2CCC(c3ccccn3)C2)c2ccccc2n1 (stereo not drawn) | liver microsomes | – | microsomal CLint | 350 µL/min/mg |
| NCc1ccccc1 | hepatocytes | 5 µM | hepatocyte CLint | 16.7 µL/min/10⁶ cells |
| CCCN(CCC)CCc1cccc2c1CC(=O)N2 | hepatocytes | 1 µM | hepatocyte CLint | 1.7 µL/min/10⁶ cells |
| C=CC(=O)Nc1cc(Nc2nccc(Nc3cc(Cl)c(F)cc3C(C)(C)O)n2)c(OC)cc1N1CC[C@@H](N(C)C)C1 | hepatocytes | – | hepatocyte CLint | 3.3 µL/min/10⁶ cells |
| C[C@H]1C[C@@H](N2C(=N)N[C@](C)(c3cccc(Nc4ccc(C5CC5)nc4)c3Cl)CC2=O)CCO1 | hepatocytes | 0.5 µM | hepatocyte CLint | 16 µL/min/10⁶ cells |
| CNS(=O)(=O)Cc1ccc2[nH]cc(CCN(C)C)c2c1 | hepatocytes | 5 µM | hepatocyte CLint | 2.8 µL/min/10⁶ cells |
| COc1cc(OC)cc(N(CCNC(C)C)c2ccc3ncc(-c4cnn(C)c4)nc3c2)c1 | hepatocytes | – | hepatocyte CLint | 2.53 µL/min/10⁶ cells |
| c1ccc(CCNc2nc(-c3ccccn3)nc3ccccc23)nc1 | liver microsomes | – | microsomal CLint | 42 µL/min/mg |
| C[C@H]1C[C@@H](N2C(=N)N[C@](C)(c3cccc(NC(=O)c4cccc(C#N)c4)c3Cl)CC2=O)CCO1 | hepatocytes | 0.5 µM | hepatocyte CLint | 5 µL/min/10⁶ cells |
| COc1ccnc(-c2nc3ccccn3c2Nc2ccc(F)cc2)c1 | liver microsomes | 3 µM, pH 7.4 | microsomal CLint | 120 µL/min/mg |
| Fc1ccccc1Nc1nc(-c2ccccn2)nc2ccccc12 | liver microsomes | – | microsomal CLint | 88 µL/min/mg |
| COc1ccnc(-c2nc3ccc(OC)cn3c2Nc2ccc(F)cc2)c1 | liver microsomes | 3 µM, pH 7.4 | microsomal CLint | 240 µL/min/mg |
| Fc1ccc(Nc2nc(-c3ccccn3)nc3ccccc23)cc1 | liver microsomes | – | microsomal CLint | 67 µL/min/mg |
| Fc1ccc(Nc2c(-c3cccnn3)nc3ccccn23)cc1 | liver microsomes | 3 µM, pH 7.4 | microsomal CLint | 64 µL/min/mg |
| c1ccc(-c2nc(Nc3ccn4nccc4c3)c3ccccc3n2)nc1 | liver microsomes | – | microsomal CLint | 120 µL/min/mg |
| CC(C)(C)[Si](C)(C)OCCN(c1ccc(F)cc1)c1c(-c2ccccn2)nc2ccccn12 | liver microsomes | 3 µM, pH 7.4 | microsomal CLint | > 300 µL/min/mg |
| O=c1[nH]c(=S)n(Cc2ccc(Cl)cc2CNCC(F)(F)F)c2cc[nH]c12 | hepatocytes | – | hepatocyte CLint | 4.3 µL/min/10⁶ cells |
| CN(c1ccc(F)cc1)c1c(-c2cc(Cl)ccn2)nc2ccccn12 | liver microsomes | 3 µM, pH 7.4 | microsomal CLint | 190 µL/min/mg |
| c1ccc(C2CCN(c3nc(-c4cnn5c4CCCC5)nc4ccccc34)C2)nc1 (stereo not drawn) | liver microsomes | – | microsomal CLint | 176 µL/min/mg |
| COc1ccc(-c2nc3ccc(OC)cn3c2Nc2ccc(F)cc2)nc1 | liver microsomes | 3 µM, pH 7.4 | microsomal CLint | 44 µL/min/mg |
| C[C@@H](N)c1cc(Cl)ccc1Cn1c(=S)[nH]c(=O)c2[nH]ccc21 | hepatocytes | – | hepatocyte CLint | < 1 µL/min/10⁶ cells |
